Series [1] has as its target Phosphatidylinositol 4,5-bisphosphate 3-kinase catalytic subunit gamma isoform (Homo sapiens, UniProt P48736). In words: Inhibition of human recombinant PI3Kgamma assessed as depletion of ATP substrate by Ultra Glo luciferase assay. Summed up: (§1)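 Enzyme IC50s are reported as the geometric mean of 3 or more values.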
Series [2] has as its target T1, Phosphatidylinositol 4,5-bisphosphate 3-kinase catalytic subunit beta isoform (Homo sapiens, UniProt P42338). The experiment in a line: Inhibition of PI3Kbeta in human MAD-MB-468 cells assessed as inhibition of Ser473 Akt phosphorylation by cellular potency assay.
Series [3] relates to Mus musculus. The experiment in a line: Inhibition of Akt phosphorylation in SCID mouse xenografted with PTEN-null human PC3 cells at 100 mg/kg, po measured after 8 hrs. The format is functional. The conditions noted are these: PC-3, 8 h. In outline:
(§2)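 SCID mice carrying PTEN-null PC3 prostate xenografts received a single oral dose as a suspension (50, 100 or 200 mg/kg).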
On the technique in general: A xenograft is tissue or cells of one species grown in another, often human tumour cells in immunodeficient mice.

Series [4] is described as follows: Fraction unbound in mouse plasma. It is filed as ADME, cell-free. Summed up:
(§3)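 Protein binding was measured in nude mouse plasma and in human plasma and is expressed as fraction unbound (%).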

Series [5] is described as follows: Total plasma concentration in SCID mouse xenografted with PTEN-null human PC3 cells at 100 mg/kg, po measured after 1 hr. The format is ADME, organism-based, PC-3. Set-up: dose 100 mg/kg, route oral. Summed up:
(§4)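 Total plasma concentration was measured in SCID mice carrying PC3 xenografts after a single oral dose given as a suspension (50, 100 or 200 mg/kg). Samples were taken at 0.5 to 8 h.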

Series [6] is described as follows: Buffer/octanol partition coefficient, log D of the compound at pH 7.4 by shake flask method. It is filed as physicochemical. In outline: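 LogD at pH 7.4 was measured by shake-flask with a buffer/octanol volume ratio of 100:1.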
The nature of series [7]: Fraction unbound in human plasma. The format is ADME, cell-free. In outline:
as §3

A short description of series [8]: Clearance in mouse plasma at 5 umol/kg, iv and 30 umol/kg, po. The format is ADME, organism-based. In outline: (§5)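 […] mice were dosed at 5 µmol/kg i.v. and 30 µmol/kg p.o. Clearance is given in mL/min/kg and oral bioavailability in %.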
Series [9] deals with T1, Phosphatidylinositol 4,5-bisphosphate 3-kinase catalytic subunit beta isoform. In words: Inhibition of human recombinant PI3Kbeta assessed as depletion of ATP substrate by Ultra Glo luciferase assay. In outline: as §1
A short description of series [10]: Ratio of total plasma concentration in PTEN-null human PC3 cells xenografted in SCID mouse at 100 mg/kg, po single dose at 1 hrs to IC50 for PI3Kbeta in human MAD-MB-468 cells. Further details: species or system PC-3.
Series [11] concerns the target T2, Phosphatidylinositol 4,5-bisphosphate 3-kinase catalytic subunit alpha isoform (Homo sapiens, UniProt P42336). In words: Inhibition of PI3Kalpha in human BT474 cells assessed as inhibition of […] Akt phosphorylation after 2 hrs by fluorescence assay. The format is cell-based, BT-474. Summed up:
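BT474 cells were seeded in DMEM with 10% FCS and 1% glutamine and left to adhere overnight, then treated with compound in DMSO for 2 h at 37 °C and 5% CO2. Cells were lysed with a phosphatase/protease-inhibitor buffer. Lysate was captured on anti-total-Akt plates, probed with anti-phospho-Akt Thr308 and an HRP secondary, and read by fluorescence (ex 325/em 420 nm). Values are the geometric mean of ≥2 determinations.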

Series [12] has as its target T3, Phosphatidylinositol 4,5-bisphosphate 3-kinase catalytic subunit delta isoform (Homo sapiens, UniProt O00329).
T3 sequence (O00329 whole entry): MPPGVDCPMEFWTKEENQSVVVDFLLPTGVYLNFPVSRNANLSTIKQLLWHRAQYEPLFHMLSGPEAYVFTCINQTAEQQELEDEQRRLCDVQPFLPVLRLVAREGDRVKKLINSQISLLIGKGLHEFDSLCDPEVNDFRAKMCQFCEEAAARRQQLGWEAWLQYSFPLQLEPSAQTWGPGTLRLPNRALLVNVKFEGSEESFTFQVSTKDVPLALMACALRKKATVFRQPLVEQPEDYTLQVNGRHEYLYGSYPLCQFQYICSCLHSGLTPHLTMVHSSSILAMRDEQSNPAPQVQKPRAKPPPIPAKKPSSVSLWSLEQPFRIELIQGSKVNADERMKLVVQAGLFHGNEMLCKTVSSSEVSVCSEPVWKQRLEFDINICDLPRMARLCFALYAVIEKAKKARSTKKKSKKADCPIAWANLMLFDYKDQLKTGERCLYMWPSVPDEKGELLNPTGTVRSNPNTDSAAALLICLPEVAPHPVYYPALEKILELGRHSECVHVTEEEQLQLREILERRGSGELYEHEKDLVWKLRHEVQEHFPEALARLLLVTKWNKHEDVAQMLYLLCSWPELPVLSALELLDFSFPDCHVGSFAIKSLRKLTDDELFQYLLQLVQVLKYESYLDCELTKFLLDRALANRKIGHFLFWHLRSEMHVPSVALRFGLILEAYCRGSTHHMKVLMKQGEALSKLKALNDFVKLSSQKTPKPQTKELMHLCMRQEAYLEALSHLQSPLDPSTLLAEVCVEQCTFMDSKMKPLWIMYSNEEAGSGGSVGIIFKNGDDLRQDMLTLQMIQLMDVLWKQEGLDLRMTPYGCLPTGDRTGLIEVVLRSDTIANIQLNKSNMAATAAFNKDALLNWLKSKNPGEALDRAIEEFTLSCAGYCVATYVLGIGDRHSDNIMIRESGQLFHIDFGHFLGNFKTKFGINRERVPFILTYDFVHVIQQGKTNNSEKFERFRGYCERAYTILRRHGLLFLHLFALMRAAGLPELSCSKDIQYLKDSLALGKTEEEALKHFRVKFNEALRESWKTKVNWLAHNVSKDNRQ
The experiment in a line: Inhibition of human recombinant PI3Kdelta assessed as depletion of ATP substrate by Ultra Glo luciferase assay. In outline: as §1

The nature of series [13]: Intrinsic clearance in human hepatocytes measured per 10^6 cells. The format is ADME, cell-based, Hepatocyte. To be noted: read-out: CLH. Summed up: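 Intrinsic clearance was measured in human hepatocytes and is expressed in µL/min/10^6 cells.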
Series [14] is described as follows: Ratio of total plasma concentration in PTEN-null human PC3 cells xenografted in SCID mouse at 100 mg/kg, po single dose at 4 hrs to IC50 for PI3Kbeta in human MAD-MB-468 cells. Further details: species or system PC-3.
Series [15] relates to Mus musculus. In words: Inhibition of Akt phosphorylation in SCID mouse xenografted with PTEN-null human PC3 cells at 100 mg/kg, po measured after 1 hr. It is filed as functional. The conditions noted are these: PC-3, 1 h. Summed up:
as §2

For series [16], the system named is Mus musculus. The experiment in a line: Inhibition of Akt phosphorylation in SCID mouse xenografted with PTEN-null human PC3 cells at 100 mg/kg, po measured after 4 hrs. It is filed as functional. The conditions noted are these: PC-3, 4 h. Summed up: as §2
Series [17] can be described thus: Total plasma concentration in SCID mouse xenografted with PTEN-null human PC3 cells at 100 mg/kg, po measured after 4 hrs. It is filed as ADME, organism-based, PC-3. Further details: dose 100 mg/kg, route oral. In outline:
as §4

Series [18] in a line: Bioavailability in mouse plasma at 5 umol/kg, iv and 30 umol/kg, po. The format is ADME, organism-based. In outline: as §5
Series [19] concerns the target T2, Phosphatidylinositol 4,5-bisphosphate 3-kinase catalytic subunit alpha isoform. In words: Inhibition of human recombinant PI3Kalpha assessed as depletion of ATP substrate by Ultra Glo luciferase assay. Summed up: as §1
Series [20] can be described thus: Total plasma concentration in SCID mouse xenografted with PTEN-null human PC3 cells at 100 mg/kg, po measured after 8 hrs. It is filed as ADME, organism-based, PC-3. Set-up: dose 100 mg/kg, route oral. Summed up: as §4
A short description of series [21]: Ratio of total plasma concentration in PTEN-null human PC3 cells xenografted in SCID mouse at 100 mg/kg, po single dose at 8 hrs to IC50 for PI3Kbeta in human MAD-MB-468 cells. Set-up: species or system PC-3.
Series [22] in a line: Apparent permeability from apical (pH 6.5) to […] of human Caco2 cells. The format is ADME, cell-based. To be noted: Caco-2, pH 6.5. A general note: Caco-2 monolayers are a common model of the intestinal barrier.
A short description of series [23]: Solubility of the compound in phosphate buffer at pH 7.4. It is filed as physicochemical. In outline:
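Solubility was measured from solid material in phosphate buffer at pH 7.4.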

In brackets after ≈: the same amount, converted by molar mass.

T2 sequence (P42336 whole entry, canonical isoform): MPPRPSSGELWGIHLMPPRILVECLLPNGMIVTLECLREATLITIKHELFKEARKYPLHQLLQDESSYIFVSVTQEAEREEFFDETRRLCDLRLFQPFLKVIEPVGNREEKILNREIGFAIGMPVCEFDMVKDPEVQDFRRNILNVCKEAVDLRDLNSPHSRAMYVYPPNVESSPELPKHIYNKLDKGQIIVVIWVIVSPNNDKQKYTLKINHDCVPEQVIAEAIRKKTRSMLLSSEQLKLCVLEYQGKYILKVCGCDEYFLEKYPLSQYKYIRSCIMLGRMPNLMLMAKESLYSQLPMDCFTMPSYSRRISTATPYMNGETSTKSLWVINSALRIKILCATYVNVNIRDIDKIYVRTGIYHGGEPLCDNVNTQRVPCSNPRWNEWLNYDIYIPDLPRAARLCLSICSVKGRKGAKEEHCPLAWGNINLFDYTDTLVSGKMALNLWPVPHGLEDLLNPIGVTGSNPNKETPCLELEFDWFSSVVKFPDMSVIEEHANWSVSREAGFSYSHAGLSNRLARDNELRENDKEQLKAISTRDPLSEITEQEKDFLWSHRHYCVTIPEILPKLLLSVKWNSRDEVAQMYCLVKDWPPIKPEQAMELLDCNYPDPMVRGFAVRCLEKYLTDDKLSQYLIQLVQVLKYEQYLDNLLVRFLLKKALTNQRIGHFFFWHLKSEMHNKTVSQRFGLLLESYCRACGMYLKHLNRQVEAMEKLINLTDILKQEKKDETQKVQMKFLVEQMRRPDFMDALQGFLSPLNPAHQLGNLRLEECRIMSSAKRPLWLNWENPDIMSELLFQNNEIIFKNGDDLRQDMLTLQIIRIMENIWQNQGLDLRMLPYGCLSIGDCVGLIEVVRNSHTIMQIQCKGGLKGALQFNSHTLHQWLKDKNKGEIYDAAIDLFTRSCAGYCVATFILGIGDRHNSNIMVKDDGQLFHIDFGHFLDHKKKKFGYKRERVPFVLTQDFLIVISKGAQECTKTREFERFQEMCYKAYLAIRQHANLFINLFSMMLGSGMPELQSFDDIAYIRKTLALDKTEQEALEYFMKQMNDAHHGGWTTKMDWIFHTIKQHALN
T1 sequence (P42338 whole entry, canonical isoform): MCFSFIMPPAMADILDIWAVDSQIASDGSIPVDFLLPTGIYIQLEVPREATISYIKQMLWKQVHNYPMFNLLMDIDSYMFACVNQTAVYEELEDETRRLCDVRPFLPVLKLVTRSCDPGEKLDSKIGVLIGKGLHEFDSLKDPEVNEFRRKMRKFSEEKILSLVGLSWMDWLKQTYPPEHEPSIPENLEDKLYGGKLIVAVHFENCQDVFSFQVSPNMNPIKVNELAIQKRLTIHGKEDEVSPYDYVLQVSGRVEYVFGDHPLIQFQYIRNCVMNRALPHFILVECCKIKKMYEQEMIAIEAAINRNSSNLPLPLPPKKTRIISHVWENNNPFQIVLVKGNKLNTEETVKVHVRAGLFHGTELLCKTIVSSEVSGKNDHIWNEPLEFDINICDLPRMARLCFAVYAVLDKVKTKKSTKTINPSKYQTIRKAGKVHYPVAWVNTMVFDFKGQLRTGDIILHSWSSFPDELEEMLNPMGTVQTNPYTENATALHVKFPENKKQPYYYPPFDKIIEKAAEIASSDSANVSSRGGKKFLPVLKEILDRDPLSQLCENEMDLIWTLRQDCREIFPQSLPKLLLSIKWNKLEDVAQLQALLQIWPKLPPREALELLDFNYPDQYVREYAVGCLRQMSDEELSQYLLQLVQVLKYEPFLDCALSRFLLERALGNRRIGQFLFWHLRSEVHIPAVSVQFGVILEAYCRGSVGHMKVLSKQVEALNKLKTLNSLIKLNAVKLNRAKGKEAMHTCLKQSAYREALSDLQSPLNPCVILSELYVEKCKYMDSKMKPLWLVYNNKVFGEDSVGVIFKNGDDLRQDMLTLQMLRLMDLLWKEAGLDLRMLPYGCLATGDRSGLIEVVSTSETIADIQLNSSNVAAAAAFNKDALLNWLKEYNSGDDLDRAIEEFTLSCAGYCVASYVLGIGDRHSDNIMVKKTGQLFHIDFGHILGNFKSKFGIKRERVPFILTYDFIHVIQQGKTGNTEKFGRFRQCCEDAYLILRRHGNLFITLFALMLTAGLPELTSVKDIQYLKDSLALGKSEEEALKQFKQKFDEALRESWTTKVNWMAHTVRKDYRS
Phosphatidylinositol 4,5-bisphosphate 3-kinase catalytic subunit gamma isoform, sequence (P48736 whole entry, canonical isoform): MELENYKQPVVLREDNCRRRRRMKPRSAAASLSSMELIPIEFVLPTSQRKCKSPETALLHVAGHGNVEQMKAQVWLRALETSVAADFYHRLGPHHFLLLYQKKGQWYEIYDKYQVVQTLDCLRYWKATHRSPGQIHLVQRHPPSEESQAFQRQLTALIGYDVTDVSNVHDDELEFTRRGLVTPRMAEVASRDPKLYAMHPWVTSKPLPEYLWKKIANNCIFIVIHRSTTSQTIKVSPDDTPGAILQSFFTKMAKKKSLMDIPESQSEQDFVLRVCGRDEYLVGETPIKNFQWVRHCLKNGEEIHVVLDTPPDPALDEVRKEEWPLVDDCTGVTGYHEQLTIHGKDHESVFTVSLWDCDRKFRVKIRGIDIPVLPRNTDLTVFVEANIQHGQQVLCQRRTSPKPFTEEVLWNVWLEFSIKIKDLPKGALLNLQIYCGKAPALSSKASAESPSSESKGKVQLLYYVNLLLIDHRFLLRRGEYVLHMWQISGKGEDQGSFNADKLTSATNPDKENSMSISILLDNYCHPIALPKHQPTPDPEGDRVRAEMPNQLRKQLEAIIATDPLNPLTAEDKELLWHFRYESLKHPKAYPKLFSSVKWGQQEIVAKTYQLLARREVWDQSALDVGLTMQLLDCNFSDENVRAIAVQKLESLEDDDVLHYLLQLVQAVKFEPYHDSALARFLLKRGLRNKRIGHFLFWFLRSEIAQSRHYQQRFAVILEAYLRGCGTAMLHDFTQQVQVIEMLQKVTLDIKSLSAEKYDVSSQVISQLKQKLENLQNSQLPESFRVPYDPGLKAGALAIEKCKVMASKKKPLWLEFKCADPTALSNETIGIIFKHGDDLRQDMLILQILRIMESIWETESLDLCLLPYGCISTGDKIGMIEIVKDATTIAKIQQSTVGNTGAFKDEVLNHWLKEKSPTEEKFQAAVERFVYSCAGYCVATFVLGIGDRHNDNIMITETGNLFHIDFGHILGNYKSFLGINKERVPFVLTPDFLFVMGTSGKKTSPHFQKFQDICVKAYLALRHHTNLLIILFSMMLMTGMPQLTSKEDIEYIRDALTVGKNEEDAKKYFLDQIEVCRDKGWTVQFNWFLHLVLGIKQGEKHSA

For `C[C@@H](Nc1cc(F)cc(F)c1)c1cc(C(=O)N(C)C)cn2c(=O)cc(N3CCOCC3)nc12`, the IC50 in series [1] was 510 nM; in series [2], 3 nM; in series [9] it was 5 nM; in [11], 1200 nM; in series [12] it was 32 nM; in [19] it was 75 nM. For the same compound, the values for the inhibition in vivo at 100 mg/kg in the series with Mus musculus [3], in the series with Mus musculus [15] and in the series on Mus musculus [16] were 56%, 92% and 80%, respectively. Besides, the fraction unbound came out at 0.047 in series [4] and 0.12 in [7]. In series [5], this compound had a concentration at 1 h of 13 µM. The same compound displayed a log distribution coefficient (logD) in series [6] of 3. This compound gave a clearance in [8] of 82 mL/min/kg. Also, the Ratio was determined as 204 in series [10], 106 in [14] and 41 in [21]. For the same compound, in series [13], the hepatocyte CLint was 11 µL/min/1e6 cells. The concentration at 4 h in [17] stood at 6.8 µM. The compound further had a bioavailability in series [18] of 31%. Also, in series [20], the concentration at 8 h came out at 2.6 µM. In addition, the apical-to-basolateral permeability (Papp A→B) in series [22] was determined as 50 ×10⁻⁶ cm/s. Moreover, the solubility in series [23] worked out at 15 µM (≈ 6.86 µg/mL).

As usually defined, the IC50 is the concentration that inhibits the measured activity by half. The inhibition in vivo is the drop in the measured response relative to a control, in per cent. A higher inhibition in vivo goes with a strong effect. In general, fraction unbound refers to the share of the substance not bound to proteins or other matrix. High values mean much free substance, low ones little free substance. The logD is lipophilicity at a set pH, counting ionised and neutral species. Low readings indicate lower lipophilicity, high ones higher lipophilicity. Broadly, the bioavailability is dose-corrected exposure relative to a reference, in per cent. Lower therefore signals little systemic uptake. The term Papp A→B denotes the apparent permeability from the apical to the basolateral side of a cell layer. Usually solubility stands for the concentration that dissolves in the medium under given conditions. Read a high solubility as much dissolved substance.

The values above are taken from ChEMBL document CHEMBL3351561, “Discovery of 9-(1-anilinoethyl)-2-morpholino-4-oxo-pyrido[1,2-a]pyrimidine-7-carboxamides as PI3Kβ/δ inhibitors for the treatment of PTEN-deficient tumours” (Bioorg Med Chem Lett, 2014).
